The list shows a part of the results. Inconclusive results are not listed. Unmarked numbers belong to inactive results. Active and inactive are the calls of the source.
Legend:
[1] = molecular target: Solute carrier family 12 member 5 (Homo sapiens) (UniProt Q9H2X9); test: retest of KCC2 transport modulators without sodium – cell-based, HEK293 KCC2, thallium flux, secondary assay, confirmation (AID 1713;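 active means thallium flux slope above the same plate's solvent-only control mean plus 3 SD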); conditions: FluoZin2 fluorescence, at 10 µM, active compounds read high
Chain of Solute carrier family 12 member 5 (Homo sapiens) (Q9H2X9 whole entry, looked up): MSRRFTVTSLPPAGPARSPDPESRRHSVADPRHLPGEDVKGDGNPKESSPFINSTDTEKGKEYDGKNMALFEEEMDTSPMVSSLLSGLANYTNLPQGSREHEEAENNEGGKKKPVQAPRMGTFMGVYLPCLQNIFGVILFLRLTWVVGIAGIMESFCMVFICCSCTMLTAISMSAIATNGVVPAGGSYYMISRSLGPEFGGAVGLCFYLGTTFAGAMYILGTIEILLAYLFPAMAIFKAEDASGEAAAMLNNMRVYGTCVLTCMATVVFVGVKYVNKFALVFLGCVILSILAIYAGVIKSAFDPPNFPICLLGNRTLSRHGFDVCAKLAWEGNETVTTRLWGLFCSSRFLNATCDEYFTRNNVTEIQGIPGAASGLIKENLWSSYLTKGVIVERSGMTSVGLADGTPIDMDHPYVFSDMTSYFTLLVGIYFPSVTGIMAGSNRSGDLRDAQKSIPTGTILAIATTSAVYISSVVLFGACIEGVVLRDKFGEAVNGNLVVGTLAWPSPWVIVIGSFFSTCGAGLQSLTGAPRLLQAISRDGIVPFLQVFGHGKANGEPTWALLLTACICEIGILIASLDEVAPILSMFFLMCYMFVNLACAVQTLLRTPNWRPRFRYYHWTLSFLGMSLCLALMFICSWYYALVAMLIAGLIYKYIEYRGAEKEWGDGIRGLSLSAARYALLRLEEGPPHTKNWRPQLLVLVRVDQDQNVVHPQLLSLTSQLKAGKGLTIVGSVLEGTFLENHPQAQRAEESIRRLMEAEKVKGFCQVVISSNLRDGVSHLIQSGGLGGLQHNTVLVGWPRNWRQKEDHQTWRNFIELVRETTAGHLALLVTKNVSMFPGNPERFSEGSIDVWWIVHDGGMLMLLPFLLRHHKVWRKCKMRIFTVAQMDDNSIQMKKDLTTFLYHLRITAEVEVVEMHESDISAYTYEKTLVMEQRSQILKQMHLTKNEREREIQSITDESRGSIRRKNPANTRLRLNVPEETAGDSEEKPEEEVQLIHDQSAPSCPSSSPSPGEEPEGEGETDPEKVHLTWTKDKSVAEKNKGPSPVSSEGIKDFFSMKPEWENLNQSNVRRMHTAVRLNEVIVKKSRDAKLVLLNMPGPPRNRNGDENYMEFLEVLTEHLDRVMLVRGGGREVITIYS
Summary of the method: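 Test system: KCC2-expressing HEK cells. Medium: Sodium-free N-methylglucamine chloride buffer. Schedule: dye loading 48 min. Technique: kinetic thallium-flux fluorescence imaging.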

PubChem AID 1714 = conditions: HEK293-KCC2 + bumetanide/ouabain, thallium flux FluoZin2; at 10 µM; active compounds read high
Summary of the method: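 Test system – KCC2-expressing HEK cells · Medium – HBSS-HEPES with ouabain and bumetanide · Reagent – thallium stimulus · Dosing – 10 µM single dose · Times – 48 min dye loading · Technique – kinetic FluoZin2 fluorescence, ex 480/em 540 nm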

[2] = molecular target: Solute carrier family 12 member 5 (Homo sapiens) (UniProt Q9H2X9); test: retest of KCC2 transport modulation, ouabain-free – cell-based, HEK293 KCC2, thallium flux, FluoZin2, secondary assay 2, confirmation (AID 1715;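 active means thallium flux slope more than 3 SD above or below the plate's solvent-only control mean, mostly below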;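 further: raw slope with 0.1% DMSO as baseline and bumetanide as block control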); conditions: HEK293-KCC2, thallium flux FluoZin2 fluorescence; at 10 µM; actives lie on both sides; F/F0 rise rate, 10–20 s post-thallium
[3] = compound effects on native HEK Tl+ uptake – HEK cells, counterscreen 1, counter-screen for KCC2 modulator project, confirmation (AID 1716); conditions: HEK293 parental cells, thallium flux FluoZin2, ouabain; at 10 µM; baseline-ratio fluorescence slope, 10–20 s after thallium
[4] = molecular target: Solute carrier family 12 member 5 (Homo sapiens) (UniProt Q9H2X9); test: modulation of KCC2 thallium flux in HEK cells – cell-based, ouabain, retest, confirmation (AID 1717;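 active means thallium flux slope beyond 3 SD from same-plate DMSO control mean in most replicates, usually higher, sometimes lower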;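 further: slope of initial-normalized fluorescence between seconds 10 and 20 after thallium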); conditions: HEK293-KCC2, thallium flux FluoZin2 fluorescence, at 10 µM, bidirectional: low = inhibitor, high = activator
[5] = native HEK Tl+ uptake effects, second counter-screen – HEK cells, counterscreen 2, counter-screen for KCC2 modulator project, confirmation (AID 1718;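 active means thallium flux slope above the same plate's solvent-control mean plus 3 SD in both duplicate wells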;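 further: run without ouabain in cells lacking the KCC2 cotransporter; slope of fluorescence scaled to its starting value between 10 and 20 s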); conditions: HEK293 parental, thallium flux FluoZin-2 fluorescence slope; at 10 µM
Summary of the method: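 Read-out: thallium influx rate; assay system: parental HEK cells; replication: slope calculated separately for each replicate well; signal: FluoZin2-AM fluorescence (0.5 µM), ex 480 nm, em 540 nm, kinetic 1 Hz; benchmarks: bumetanide 2 mM; schedule: overnight cell culture at 37 °C, 48 min dye loading, compound before thallium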

Compound	normalised thallium flux (F/F0 slope) [1]	normalized thallium flux (PubChem AID 1714)	normalized thallium flux [2]	thallium flux rate (normalised fluorescence) [3]	raw Tl+ flux slope (below DMSO = inhibition, above = activation) [4]	thallium flux slope [5]
CC(=O)NNc1cc(=O)c2c(=O)n(C)c(=O)n(C)c2[nH]1	0.0167	0.00524	0.0281	0.00797	0.0159	0.0112
O=C(Nc1ccc2oc(-c3ccccc3F)nc2c1)c1ccco1	0.0157	0.00477	–	0.00696	0.0137	0.00945
CCCCn1c(SCC(=O)NCC2CCCO2)nc2ccc(N3CCOCC3)cc2c1=O (stereo unspecified)	0.0177	0.0198 (active)	–	0.0094 (active)	0.0187 (active)	0.013 (active)
